Results on 14 compounds are retold here after ChEMBL document CHEMBL1148117, “Synthesis and structure-activity relationship study of lamellarin derivatives” (J Nat Prod, 2002).

By IC50 is commonly meant the concentration that gives 50% inhibition.

Some results are limits rather than exact numbers.

The test system of one data set is HeLa. Description: Cytotoxicity against human HeLa cells assessed as inhibition of colony formation after 5 to 8 days by colony assay. In kind it is functional, cell-based. In short, it runs like this:
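HeLa cells were seeded at 100-150 cells per well and grown with a range of compound concentrations in MEM with 10% fetal calf serum for 5-8 days at 37 °C under 5% CO2/95% air. Colonies were stained with 1% methylene blue in 50% methanol and counted; a cluster of 40 or more cells counted as one colony.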

A further data set deals with XC. As to the kind of experiment: Cytotoxicity against rat XC cells assessed as inhibition of colony formation after 5 to 8 days by colony assay. In kind it is functional, cell-based. Summed up: (§1)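 Colony-formation assay: 100-150 cells per well grown with varying concentrations of compound for 5-8 days at 37 °C under 5% CO₂/95% air. Colonies were stained with 1% methylene blue in 50% methanol and counted, with clusters of 40 or more cells scored as colonies. IC50 was estimated from dose-response curves.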

The subject of the next data set is Vero. As to the kind of experiment: Cytotoxicity against african green monkey Vero cells assessed as inhibition of colony formation after 5 to 8 days by colony assay. The format is cell-based. The settings on record: Chlorocebus sabaeus. In short, it runs like this: as §1
Data set [1] concerns MDCK. As to the kind of experiment: Cytotoxicity against MDCK cells assessed as inhibition of colony formation after 5 to 8 days by colony assay. The settings on record: Canis lupus familiaris. In kind it is cell-based. In short, it runs like this: as §1
Data set [2] has as its system MDCK. Description: Cytotoxicity against MDCK cells at 1 mM by MTT assay. The format is cell-based, Canis lupus familiaris. The settings on record: dog, 1000 µM. In general terms: Formazan colour is commonly taken as a measure of viable cells.
The subject of data set [3] is Human immunodeficiency virus 1. Description: Antiviral activity against HIV1 in cell cultures assessed as inhibition of viral replication. The format is functional, organism-based.

As for `COc1cc(-c2c3c4cc(OC)c(O)cc4oc(=O)c3n3ccc4cc(O)c(OC)cc4c23)ccc1O` [LAMELLARIN D], the IC50 with HeLa came out at 10.5 nM; in the data set on XC, 12.4 nM; in the data set with Vero, 10.5 nM; in the data set with MDCK [1], 22.5 nM. For the same compound, in the data set with MDCK [2], the Activity result is “Non-toxic”. On to `COc1cc2c(cc1O)oc(=O)c1c2c(-c2ccc(O)cc2)c2c3cc(OC)c(O)cc3ccn21`, for which the IC50 in the data set with HeLa worked out at 38 nM. The same measure, in the same setting: with `COc1cc2c(cc1O)oc(=O)c1c2c(-c2ccc(OC)c(OC)c2)c2c3cc(OC)c(OC)cc3ccn21` the figure was 2500 nM; with `O=c1oc2ccccc2c2c(-c3ccc(O)c(O)c3)c3c4cc(O)c(O)cc4ccn3c12`, 1100 nM.

With `CO[C@@]12[C@H](COC(N)=O)C3=C(C(=O)C(C)=C(N)C3=O)N1C[C@@H]1N[C@@H]12` [MITOMYCIN], in the data set on HeLa, the IC50 worked out at 68 nM. In the case of `COc1ccc(-c2c3c4cc(OC)c(OS(=O)(=O)O)cc4oc(=O)c3n3ccc4cc(OC)c(OC)cc4c23)cc1O`, the IC50 in data set [3] amounted to 8000 nM. As to `O=c1oc2cc(O)c(O)cc2c2c(-c3ccc(O)c(O)c3)c3c4cc(O)c(O)cc4ccn3c12` [LAMELLARIN H], the IC50 in the data set with HeLa is over 100000 nM.

Regarding `COc1ccc(-c2c3c4ccccc4oc(=O)c3n3ccc4cc(OC)c(OC)cc4c23)cc1OC`, the IC50 in the data set with HeLa was determined as 5700 nM; in the data set with XC, 5600 nM; in the data set with Vero it was 4700 nM; in the data set on MDCK [1], 5600 nM. In the case of `CC(=O)Oc1ccc(-c2c3c4cc(OC(C)=O)c(OC(C)=O)cc4oc(=O)c3n3ccc4cc(OC(C)=O)c(OC(C)=O)cc4c23)cc1OC(C)=O`, the IC50 in the data set on HeLa amounted to 11000 nM.

With `COc1ccc(-c2c3c4cc5c(cc4oc(=O)c3n3ccc4cc(OC)c(OC)cc4c23)OCO5)cc1OC`, the IC50 in the data set with HeLa was over 100000 nM. Still for that read-out and setting: then `COc1cc(-c2c3c4ccc(O)cc4oc(=O)c3n3ccc4cc(O)c(OC)cc4c23)ccc1O`, with 39.5 nM; and `COc1cc(-c2c3c4ccccc4oc(=O)c3n3ccc4cc(O)c(OC)cc4c23)ccc1O`, with 4000 nM; and `COc1cccc(-c2c3c4cc(OC)c(O)cc4oc(=O)c3n3ccc4cc(O)c(OC)cc4c23)c1`, with 70 nM. For the compound `COc1ccc2oc(=O)c3c(c(-c4ccc(O)c(OC)c4)c4c5cc(OC)c(O)cc5ccn43)c2c1`, in the data set with HeLa, the IC50 is 850 nM.
